# Most compounds without a hit are left out; they make up all but 3.7% or so of the library.
# hERG protect: hERG rescue from dofetilide block, primary screen, cell-based, CHO-hERG, FluxOR thallium flux, dofetilide IC70; 310,000 compounds, 0.51% hits; Voltage-gated inwardly rectifying potassium channel KCNH2 (Homo sapiens), Q12809; AID 1511, 2009; activation (rescue from dofetilide block), less the hit threshold, % at 10 µM; dofetilide IC70 present;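 active = activation above the mean of controls blocked by dofetilide plus 5 SD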;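 also: thallium influx through hERG after potassium depolarization seen as dye fluorescence rise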
# KCNK9 inh: KCNK9 potassium channel inhibitors, primary screen, HEK293 cells, thallium flux. Potassium channel subfamily K member 9 (Homo sapiens), Q9NPC2. FluxOR thallium flux fluorescence; hits give low values. B-score at 10 µM. 310,000 compounds, 1.2% hits;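 active = ratio B-score over 3 SD below the library mean, with starting fluorescence within 5 SD of its mean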;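 also: negative B-score means less thallium flux so channel inhibition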
# KCNK3 inh: human KCNK3 channel inhibitors, primary screen, CHO cells, FluxOR thallium flux, B-score | FluxOR fluorescence; hits give low values | B-score at 10 µM | 340,000 compounds, 0.84% hits;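 active = B-score under library mean minus 4 SD, starting fluorescence ratio at most library mean plus 5 SD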;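 also: more negative B-score means stronger inhibition of thallium flux through KCNK3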
# Target sequence (O14649 whole entry, looked up): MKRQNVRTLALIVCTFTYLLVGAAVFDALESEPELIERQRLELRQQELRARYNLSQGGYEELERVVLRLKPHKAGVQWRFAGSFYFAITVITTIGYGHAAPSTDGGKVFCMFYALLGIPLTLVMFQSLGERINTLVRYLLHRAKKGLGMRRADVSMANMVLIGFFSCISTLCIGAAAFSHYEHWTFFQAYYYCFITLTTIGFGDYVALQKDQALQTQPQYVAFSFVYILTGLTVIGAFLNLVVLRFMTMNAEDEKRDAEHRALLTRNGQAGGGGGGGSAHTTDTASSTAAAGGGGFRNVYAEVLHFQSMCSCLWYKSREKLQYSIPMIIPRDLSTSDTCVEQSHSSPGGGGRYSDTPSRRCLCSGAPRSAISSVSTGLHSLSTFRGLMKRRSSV
# KCNQ1 pot: potentiators or activators of KCNQ1 channel, primary screen, cell-based, thallium flux, high-throughput; Potassium voltage-gated channel subfamily KQT member 1 (Homo sapiens), P51787; CHO-K1 KCNQ1, thallium flux FluxOR fluorescence; hits give high values; B-score at 10 µM; 310,000 compounds, 0.35% hits; AID 2648, 2010;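 active = fluorescence ratio B-score, a plate-corrected score, at least three library SD, with initial intensity B-score within 5 SD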
#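 Test system: CHO-K1 cells stably expressing KCNQ1 / Medium: assay buffer / Also added: depolarizing K+/Tl+ stimulus, K2SO4 and Tl2SO4 each 12.5 mM in 5x stock / Incubation: 90 min dye loading and 20 min compound exposure, both at room temperature / Signal: thallium influx via FluxOR fluorescence, kinetic imaging / Evaluation: B score of baseline-normalized fluorescence ratio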
# KCNQ1 block: inhibitors of human KCNQ1 channel, primary screen, cell-based, thallium flux, high-throughput | B-score at 10 µM | Potassium voltage-gated channel subfamily KQT member 1 (Homo sapiens), P51787 | 310,000 compounds, 1.3% hits | CHO-K1 KCNQ1, FluxOR thallium flux fluorescence; hits give high values;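 active = compounds whose thallium flux B-score, printed positive for inhibition, exceeds three library SD while starting fluorescence stays within three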;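 also: channel opened by potassium depolarization with thallium stimulus after 20 min compound exposure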
# Kir21 block: inhibitors of mouse Kir2.1 inward-rectifier potassium channel | 310,000 compounds, 0.85% hits | B-score at 10 µM | HEK293-Kir2.1, FluxOR thallium flux fluorescence; hits give low values;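 active = fluorescence ratio B-score at or below minus 3 SD of library scores, with starting-brightness B-score within 2 SD, cut at about -4.2 in these data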;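 also: channel flux triggered by added potassium and thallium sulfate stimulus; B-score of peak minus minimum fluorescence over baseline after thallium stimulus; more negative B-score means stronger Kir2.1 block with less thallium influx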
# * = called active by the depositor; i = inactive; / = no result shown.
SMILES,hERG protect,KCNK9 inh,KCNK3 inh,KCNQ1 pot,KCNQ1 block,Kir21 block
Cc1cc(C(F)(F)F)n(-c2nc(C(=O)NN)cs2)n1,5.0*,i,i,i,i,0.05
Cc1ccc(C2(CCNCc3ccco3)CCOC(C(C)C)C2)cc1 (configuration not stated),-8.1,i,i,i,i,-4.28*
COCCNC(=O)COc1ccc(Oc2ccccc2)cc1,0.9,i,i,i,i,-0.09
O=C(Cc1ccccc1)Nc1ccccc1N1CCCC1,-6.1,i,i,i,i,-3.8
O=C(/C=C/c1ccccc1Cl)N(Cc1cccs1)C1CCS(=O)(=O)C1 (configuration not stated),-5.6,-7.5*,i,i,i,1.69
Cc1ccc2nc3c(c(Nc4ccc5c(c4)OCCO5)c2c1)CCC3,-24.0,i,i,i,i,-5.63*
CCOC(=O)c1cc2sccc2n1CC(=O)N1CCCC1,-10.4,i,i,i,i,0.48
Cc1cc(C)n2nc(C(=O)N3CCOCC3)nc2n1,8.0*,i,i,i,i,-0.4
Cc1ccc(NC(=O)CSc2nnc(Cc3csc(C)n3)o2)cc1,/,/,i,/,/,/
CC(=O)OCc1c(C(F)(F)F)nn(C)c1Sc1ccccc1,-12.0,i,i,i,i,-0.12
COc1ccc(CNS(=O)(=O)c2ccc(F)c(C(=O)Nc3ccc(OC)cc3)c2)cc1,4.8*,i,i,i,i,-0.02
COc1ccc(C(OCC(O)CNCCc2ccccc2)c2ccc(OC)cc2)cc1 (configuration not stated),-14.8,i,i,i,i,-6.66*
CCCOc1ccc(-c2nc(OC)c3ccccc3n2)cc1,-3.4,-6.64*,i,i,i,0.93
CC1CCCC(NC(=O)c2cccs2)C1C (configuration not stated),/,/,i,/,/,/
Cc1ccc(S(=O)(=O)N2CC(O)CC2C(=O)OCC(=O)Nc2ccc([N+](=O)[O-])cc2C(F)(F)F)cc1C (configuration not stated),/,/,i,/,/,/
CC(=O)OCCN1CCN(C(=O)CN2C(=O)NC(c3ccccc3)(c3ccccc3)C2=O)CC1,-6.1,i,i,i,i,0.9
CN1CCN(C2=C(NS(=O)(=O)c3cccs3)C(=O)c3ccccc3C2=O)CC1,-6.7,i,i,i,i,0.63
O=C(CSc1ccc2nnc(-c3ccccn3)n2n1)Nc1cccc(F)c1,-7.4,i,i,i,i,0.2
COC(=O)C1=C(C)N(Cc2ccccc2)C(=NCC2CC2)N[C@H]1c1ccccc1,/,/,i,/,/,/
CN(CC1CCN(CCc2cccc(C(F)(F)F)c2)CC1)C(=O)c1ccccc1,-11.8,i,i,i,i,0.38
Cc1ccc(/C=C(\C#N)C(=O)NC(C)c2ccccc2)o1 (configuration not stated),-10.9,i,i,i,i,0.23
C=CC[C@H]1CC(Cc2ccccc2)=C[C@H](CC=C)N1,-12.3,i,i,i,i,-6.55*
CC(C)c1ccccc1-n1c(SCC(=O)N2CCc3ccccc3C2)nc2ccccc2c1=O,-10.9,i,i,i,9*,-0.73
O=S(=O)(N1CCOCC1)n1nnc2ccccc21,-1.3,i,i,i,i,-0.02
CCOc1ccc(OCCC(=O)Nc2cccc(S(=O)(=O)N3CCCC3)c2)cc1,/,/,i,/,/,/
SMILES,hERG protect,KCNK9 inh,KCNK3 inh,KCNQ1 pot,KCNQ1 block,Kir21 block
CC(C)Oc1ccc(S(=O)(=O)N2CCOCC2)cc1NC(=O)c1cc([N+](=O)[O-])ccc1N1CCOCC1,-17.2,i,i,i,i,0.62
OCCN1CCN(CCCN2c3ccccc3Sc3ccc(C(F)(F)F)cc32)CC1,-22.1,i,i,i,i,-7.13*
COc1ccc(OCC(=O)NNC(=O)c2ccccc2OCc2c(C)noc2C)cc1,-15.3,-7.48*,i,i,i,-0.91
O=c1c2ccccc2c(C=NCc2ccccn2)c(O)n1-c1ccccc1Cl,8.0*,i,i,i,i,-0.33
CCN(CC)c1ccc(NC(=S)NC(=O)c2ccco2)cc1,52.9*,i,i,35*,i,-0.23
O=C(O)c1ccccc1N/N=C/C1=C(N2CCOCC2)C(=C\c2ccccc2)/CC1,-22.5,i,i,i,9*,0.1
Cc1cc(C)cc(C(=O)NC(CC(N)=O)c2ccc(N3CCCCCC3)c([N+](=O)[O-])c2)c1 (configuration not stated),-9.2,i,i,i,7*,1.36
CCOC(=O)N1CCN(c2nc3ccccc3nc2C(C#N)C(=O)NCCc2ccccc2)CC1 (configuration not stated),-13.9,i,i,i,8*,0.38
CCC1CCCCN1C(=O)COc1ccc(S(=O)(=O)N2CCOCC2)cc1Cl (configuration not stated),/,/,i,/,/,/
COc1ccc(NC(=O)NCCN2CCN(c3cc(OC)ccc3OC)CC2)cc1,-6.8,i,i,i,i,-0.1
COCCCNCCCOc1ccc(Cl)cc1C(C)(C)C,-10.0,i,i,i,i,-5.09*
O=C(CN1CCOCC1)NNc1nc(-c2ccccc2)c2cc(Br)ccc2n1,-1.6,i,i,i,7*,0.37
O=S(=O)(/C(=C/c1ccc(C(F)(F)F)cc1)c1nc2ccccc2[nH]1)c1ccccc1,-19.0,i,i,i,i,-7.58*
CCOc1cccc(C(=O)NC(=S)Nc2ccccc2)c1,-5.4,i,i,i,i,-1.47
CCn1c(SCC(=O)Nc2nccs2)nnc1-c1cc2cccc(OC)c2o1,-5.6,i,i,i,i,-1.95
Cc1cc(C)n2nc(C(=O)OCC(=O)N3CCC3)nc2n1,5.3*,i,i,i,i,0.45
CCOC(=O)c1[nH]ncc1CN1CCN(Cc2ccc(C)cc2)C(CCO)C1 (configuration not stated),-7.0,i,i,i,i,1.33

# Screening data deposited in PubChem BioAssay by Johns Hopkins Ion Channel Center.
